One assay addresses D(2) dopamine receptor (Homo sapiens, UniProt P14416). Briefly: Displacement of [125I]IABN from human D2L receptor expressed in HEK293 cells after 60 mins by gamma counting analysis. The class given is cell-based. Summed up: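 Competitor spanned 5 orders of magnitude. Filtration with cold wash, then gamma counting. Single-site IC50 converted to Ki by Cheng-Prusoff. Mean of ≥3 independent experiments.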

The species entered for a further assay is Homo sapiens. Briefly: Selectivity ratio of Ki for human D2L receptor to Ki for human D3 receptor.
The target of assay [1] is T1, D(3) dopamine receptor (Homo sapiens, UniProt P35462). Briefly: Displacement of [125I]IABN from human D3 receptor expressed in HEK293 cells after 60 mins by gamma counting analysis. It counts as cell-based. A digest of the protocol: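 Competitor spanned 5 orders of magnitude. Nonspecific binding defined with 15 µM (+)-butaclamol. Filtration with cold wash, then gamma counting. Single-site IC50 converted to Ki by Cheng-Prusoff. Mean of ≥3 independent experiments.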
T1 sequence (P35462 whole entry): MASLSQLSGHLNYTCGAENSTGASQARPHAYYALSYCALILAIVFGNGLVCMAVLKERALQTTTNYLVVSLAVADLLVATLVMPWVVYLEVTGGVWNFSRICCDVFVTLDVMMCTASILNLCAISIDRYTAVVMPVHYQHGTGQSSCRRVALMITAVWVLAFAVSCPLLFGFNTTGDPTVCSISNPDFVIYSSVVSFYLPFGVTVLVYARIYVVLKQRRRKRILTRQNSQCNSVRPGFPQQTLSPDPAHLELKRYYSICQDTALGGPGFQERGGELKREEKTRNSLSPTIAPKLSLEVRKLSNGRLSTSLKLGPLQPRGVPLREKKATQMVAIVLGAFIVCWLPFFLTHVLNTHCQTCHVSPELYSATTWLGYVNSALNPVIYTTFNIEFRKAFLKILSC
Background: In a radioligand displacement assay an active substance lowers the binding of a labelled ligand.

The target of assay [2] is T1, D(3) dopamine receptor. Briefly: Partial agonist activity at human D3 receptor expressed in HEK293T cells coexpressing GalphaoA-91-Rluc8 and mVenus-Gbeta1gamma2 after 2 mins by bioluminescence resonance energy transfer assay relative to dopamine. The class given is functional, cell-based. The note with it: HEK-293T. A digest of the protocol: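 Human D3R transiently co-transfected (PEI) into HEK-293T cells with GαoA-RLuc8 and split-mVenus Gβ1/Gγ2; assayed ~48 h post-transfection. Cells in PBS/0.1% glucose at room temperature (40 µg protein/well), coelenterazine h 5 µM for 8 min, ligand for 2 min; BRET1 ratio 510–540/485 nm.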

The record followed here is ChEMBL document CHEMBL2163237, “Molecular determinants of selectivity and efficacy at the dopamine D3 receptor” (J Med Chem, 2012).

Chain of D(2) dopamine receptor (P14416 whole entry): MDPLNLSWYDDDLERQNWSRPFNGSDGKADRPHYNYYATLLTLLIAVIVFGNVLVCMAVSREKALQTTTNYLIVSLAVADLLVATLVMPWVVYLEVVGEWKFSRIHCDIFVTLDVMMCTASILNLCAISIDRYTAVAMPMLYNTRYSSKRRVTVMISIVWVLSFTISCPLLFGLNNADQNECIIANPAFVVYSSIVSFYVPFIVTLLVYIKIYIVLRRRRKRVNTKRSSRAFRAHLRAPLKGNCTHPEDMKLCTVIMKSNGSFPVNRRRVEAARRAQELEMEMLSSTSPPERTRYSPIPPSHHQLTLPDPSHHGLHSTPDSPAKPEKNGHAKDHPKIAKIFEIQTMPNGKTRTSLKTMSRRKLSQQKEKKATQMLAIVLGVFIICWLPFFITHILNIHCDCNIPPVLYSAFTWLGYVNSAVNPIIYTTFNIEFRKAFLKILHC

On to `CCCN1CCN(c2cccc(Cl)c2Cl)CC1`, for which the results for the Ki on D(2) dopamine receptor and at D(3) dopamine receptor [1] were 5.2 nM and 6.3 nM, respectively. Moreover, the Ratio Ki in the assay listed under Homo sapiens is 0.82.
On D(3) dopamine receptor [2], `COc1ccccc1N1CCN(CCCCNC(=O)c2cc3ccccc3[nH]2)CC1` had an Emax of 8.38%.
In the case of `COc1ccccc1N1CCN(C)CC1`, the figures for the Ki at D(2) dopamine receptor and at D(3) dopamine receptor [1] were 265 nM and 590 nM, respectively. Besides, the Ratio Ki in the assay filed under Homo sapiens was 0.45.
For the molecule `OCCN1CCN(c2cccc(Cl)c2Cl)CC1`, the figures for the Ki at D(2) dopamine receptor and at D(3) dopamine receptor [1] were 63.7 nM and 36.3 nM, respectively. In addition, the Ratio Ki in the assay filed under Homo sapiens amounted to 1.75.
The corresponding values for `CCC(=O)NCCCCN1CCN(c2ccccc2OC)CC1` are 84 nM, 38.6 nM and 2.18.
The matching figures for `CN1CCN(c2cccc(Cl)c2Cl)CC1`: 45.9 nM, 54.6 nM and 0.84.
Consider `O=C(NCC[C@@H](O)CN1CCN(c2cccc(Cl)c2Cl)CC1)c1cc2ccccc2[nH]1`, for which the Emax on D(3) dopamine receptor [2] was found to be 20.6%.
In the case of `CCCCNC(=O)c1cc2ccccc2[nH]1`, affinity on D(3) dopamine receptor [1] was put at a Ki of 21500 nM.
As to `CCCCN1CCN(c2ccccc2OC)CC1`, the inhibition constant (Ki) at D(2) dopamine receptor stood at 20.6 nM; on D(3) dopamine receptor [1] it was 23.9 nM. The Ratio Ki in the assay filed under Homo sapiens stood at 0.86.
On to `COc1ccccc1N1CCNCC1`, for which the figures for the Ki at D(2) dopamine receptor and on D(3) dopamine receptor [1] were 680 nM and 2260 nM, respectively. Moreover, the Ratio Ki in the assay listed under Homo sapiens was 0.3.
Turning to `O=C(NCCCCN1CCN(c2cccc(Cl)c2Cl)CC1)c1cc2ccccc2[nH]1`, the Emax at D(3) dopamine receptor [2] is 16%. At D(3) dopamine receptor [1], the Ki came to 1.4 nM.
As to `Clc1cccc(N2CCNCC2)c1Cl`, the Ki on D(2) dopamine receptor is 137 nM; at D(3) dopamine receptor [1], 197 nM. In the assay filed under Homo sapiens, the Ratio Ki was determined as 0.69.
The corresponding values for `CCC(=O)NCCCCN1CCN(c2cccc(Cl)c2Cl)CC1` are 15.6 nM, 4.8 nM and 3.25.
The matching figures for `CCCCN1CCN(c2cccc(Cl)c2Cl)CC1`: 3.4 nM, 1.9 nM and 1.79.

A word on the Ki: it is a measure of affinity in units of concentration, obtained from inhibition or displacement. Higher therefore signals lower affinity. The term Emax denotes the greatest response seen or fitted, relative to the assay's reference.
